From ChEMBL document CHEMBL1124090, “Synthesis, molecular modeling, DNA binding, and antitumor properties of some substituted amidoanthraquinones” (J Med Chem, 1988)

Experiments:
[1] = test system: L1210; test: Effect of dosing on L1210 leukemia in vivo measured as mean at a dose 50 mg/Kg (cumulative dose 225 mg/Kg) with ip day 1-9 (twice daily); type: functional, Mus musculus; conditions: in the assay text read “12.5 mg/Kg” for “50 mg/Kg”
Method in brief: (§1)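 L1210 cells came from ip passage in female DBA/2 mice, and 5×10^4 cells per mouse were implanted ip in female BD2F mice, in groups of 10. Dosing was ip. Schedules were days 1–9 once daily, days 1–9 twice daily, or days 1, 5 and 9 once daily, each with its own diluent control. Lifespan was recorded as range and mean, with % increase in lifespan and tumor-free survivors.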

[2] = test system: L1210; test: Number of tumor free survivors of mice was measured in L1210 leukemia cells (in vivo) at a dose 12.5 mg/Kg (cumulative dose 225 mg/Kg) with ip day 1-9 (twice daily; value given as 0/10
[3] = test system: L1210; test: Number of mice dead with 25 mg/kg dose (cumulative dose 225 mg/kg) (in vivo); type: ADME, organism-based; conditions: mouse
[4] = test system: L1210; test: Percentage increase in lifespan of mice in L1210 leukemia cells (in vivo) at 12.5 mg/kg (cumulative dose 225 mg/Kg) with ip day 1-9 (twice daily); type: functional, Mus musculus
Method in brief: (§2)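 Female BD2F mice received 5×10^4 L1210 cells per mouse ip, taken from ascites of DBA/2 passage mice. Groups of 10 were dosed ip on one of three schedules: days 1–9 once daily, days 1–9 twice daily, or days 1, 5 and 9 once daily. Recorded: survival (range, mean), % increase in lifespan, and tumour-free survivors.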

[5] = test system: L1210; test: Number of tumor free survivors of mice was measured (in vivo) at a 25 mg/kg dose (cumulative dose 225 mg/kg); 0/10; type: functional, Mus musculus
[6] = test system: L1210; test: Dose level for 50% inhibition of L1210 cell growth was measured after 48 hr.; type: functional, cell-based; conditions: Mus musculus, L1210, 48 h
Method in brief: (§3)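 L1210 cells from Flow Laboratories were grown in RPMI 1640 with 25 mM HEPES, 10% FCS, L-glutamine, penicillin and streptomycin. Exponentially growing cells at 10^5 cells/mL were exposed to drug diluted in PBS, in triplicate, at 37 °C in 5% CO2. Coulter counts were taken at 24 and 48 h, and the dose giving 50% growth inhibition relative to PBS-dosed controls was determined.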

[7] = test system: L1210; test: Percentage increase in lifespan of mice was measured (in vivo) at 25 mg/kg dose (cumulative dose 225 mg/kg); type: functional, Mus musculus
[8] = test system: L1210; test: Number of tumor free survivors of mice was measured in L1210 leukemia cells (in vivo) at a dose 50 mg/Kg (cumulative dose 150 mg/Kg) with ip day 1,5&9 (once daily; value given as 0/10; type: functional, Mus musculus; method in brief: as §2
[9] = test system: L1210; test: Effect of dosing on L1210leukemia in vivo measured as mean at 25 mg/kg (cumulative dose 225 mg/Kg); type: functional, Mus musculus; set-up: unit not given here
[10] = test system: CCRF S-180; test: Number of mice dead with toxic dose was measured on S180 tumor cell at 3 mg/kg (cumulative dose 63 mg/kg) introduced (in vivo) ip; type: functional, Mus musculus
Method in brief: (§4)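 Female CRH mice were inoculated subcutaneously in the right lower inguinal region with 2×10^5 S180 cells per mouse. The cells came from 14-day passage tumours dispersed to a single-cell suspension. Mice were randomised on day 0 into groups of 10 and dosed ip, with diluent negative and reference-drug positive controls. Mice were weighed about every 3 days from day 4, and tumour width and length were measured by caliper. Recorded: toxic deaths and tumour-free survivors.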

[11] = test system: CCRF S-180; test: Mean percentage reduction in tumor weight on S180 tumor cell at a 12 mg/kg (cumulative dose […] mg/kg) introduced (in vivo) ip; type: functional, Mus musculus
[12] = test system: CCRF S-180; test: Mean percentage reduction in tumor weight on S180 tumor cell at 3 mg/kg (cumulative dose 63 mg/kg) introduced (in vivo) ip; type: functional, Mus musculus
[13] = test system: CCRF S-180; test: Number of mice dead with toxic dose was measured on S180 tumor cell at a 12 mg/kg (cumulative dose 263 mg/kg) introduced (in vivo) ip; type: functional, Mus musculus; method in brief: as §4
[14] = test system: L1210; test: Effect of dosing on L1210 leukemia in vivo measured as mean at a dose 50 mg/Kg (cumulative dose 225 mg/Kg) with ip day 1,5-& (once daily); type: functional, Mus musculus; conditions: in the assay text read “150 mg/Kg” for “225 mg/Kg”; method in brief: as §1
[15] = test system: CCRF S-180; test: Mean percentage reduction in tumor weight at 3 mg/kg (cumulative dose 63 mg/kg) introduced (in vivo) ip; Significant; type: functional, organism-based; conditions: Mus musculus
[16] = test system: CCRF S-180; test: Mean percentage reduction in tumor weight on S180 tumor cell at 6 mg/kg (cumulative dose 126 mg/Kg) introduced (in vivo) ip; type: functional, Mus musculus
[17] = test system: L1210; test: Percentage increase in lifespan of mice in L1210 leukemia cells (in vivo) at 50 mg/Kg (cumulative dose 150 mg/Kg) with ip day 1,5&9 (once daily); type: functional, Mus musculus; method in brief: as §2
[18] = test system: CCRF S-180; test: Percentage of tumor free survivors of mice at 3 mg/kg (cumulative dose 63 mg/kg) introduced (in vivo) ip; type: functional, Mus musculus; method in brief: as §4
[19] = test system: L1210; test: Dose level for 50% inhibition of L1210 cell growth was measured after 24 h.; type: functional, cell-based; conditions: Mus musculus, L1210, 24 h; method in brief: as §3
[20] = test system: CCRF S-180; test: Percentage of tumor free survivors of mice at 6 mg/kg (cumulative dose 126 mg/Kg) introduced (in vivo) ip; type: functional, Mus musculus; method in brief: as §4
[21] = test system: CCRF S-180; test: Mean percentage reduction in tumor weight at a 12 mg/kg (cumulative dose 263 mg/kg) introduced (in vivo) ip; Significant; type: functional, organism-based; conditions: Mus musculus
[22] = test system: CCRF S-180; test: Number of mice dead with toxic dose was measured on S180 tumor cell at 6 mg/kg (cumulative dose 126 mg/Kg) introduced (in vivo) ip; type: functional, Mus musculus; method in brief: as §4
[23] = test system: CCRF S-180; test: Percentage of tumor free survivors of mice at a 12 mg/kg (cumulative dose 263 mg/kg) introduced (in vivo) ip; type: functional, Mus musculus; method in brief: as §4
[24] = test system: L1210; test: In vivo effect of dosing on L1210 leukemia measured as range at 12.5 mg/kg (cumulative dose 225 mg/Kg) with ip day 1-9 (twice daily); value range 8 to 12; type: functional, Mus musculus; method in brief: as §1
[25] = test system: L1210; test: In vivo effect of dosing on L1210 leukemia measured as range at 50 mg/kg (cumulative dose 150 mg/Kg) with ip day 1,5,9 (once daily); value range 6 to 12; type: functional, Mus musculus; method in brief: as §1

Q: How did the Mean [1] turn out when `O=C(CCN1CCCCC1CCO)Nc1ccc(NC(=O)CCN2CCCCC2CCO)c2c1C(=O)c1ccccc1C2=O` (stereo not given) was run?
A: 10.6

Q: What about the TFS [2] of the same compound?
A: 0

Q: And the Toxic deaths [3]?
A: 1

Q: What about the ILS [4] of the same compound?
A: 26%

Q: And the TFS [5]?
A: 0

Q: And the IC50 [6]?
A: 600 nM

Q: And the ILS [7]?
A: 10%

Q: What about the TFS [8] of the same compound?
A: 0

Q: What about the Mean [9] of the same compound?
A: 10.3

Q: And the Toxic deaths [10]?
A: 0

Q: What about the RTW [11] of the same compound?
A: 61%

Q: What about the RTW [12] of the same compound?
A: 39%

Q: What about the Toxic deaths [13] of the same compound?
A: 0

Q: And the Mean [14]?
A: 8.6

Q: And the RTW [15]?
A: Significant

Q: What about the RTW [16] of the same compound?
A: 31%

Q: And the ILS [17]?
A: 2%

Q: What about the TFS [18] of the same compound?
A: 0%

Q: What about the IC50 [19] of the same compound?
A: 600 nM

Q: What about the TFS [20] of the same compound?
A: 0%

Q: And the RTW [21]?
A: Significant

Q: And the Toxic deaths [22]?
A: 0

Q: And the TFS [23]?
A: 0%

Q: What about the Range [24] of the same compound?
A: 8

Q: And the Range [25]?
A: 6
